How the values were obtained:
[1] = cited from earlier work
Exposure parameters = format: in vivo, human; settings: for AUC0-6, mean (%CV) / AUC0-6, median [range] / Cmax, mean (%CV) / Cmax, median [range]: popPK model-derived
How it was run: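 Final popPK model simulated concentration-time profiles from each subject's actual dosing history: single SC doses of 30 or 45 mg in adult HAE patients, and 0.05, 0.2 and 0.4 mg/kg single ascending doses in healthy adults. AUC0-6 came from simulated rich profiles by the trapezoidal rule, alongside Cmax, tmax and distribution and terminal half-lives. Values were summarised descriptively.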

[2] = test system: pediatric patients with HAE; test: Time to onset of symptom relief; format: in vivo, human; settings: for Median time to 50% probability of TOSR: pediatric HAE
How it was run: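 Pediatric HAE patients aged 2-17 received single SC 0.4 mg/kg (≤30 mg). The investigator scored symptoms before and after dosing. TOSR was the earliest time with ≥20% improvement in composite score and no component worsening. Model-predicted CTOSR, AUC0-TOSR, AUC0-6 and Cmax were related to TOSR by Kaplan-Meier curves stratified by exposure tertiles, and also by age group and sex.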

[3] = Population pharmacokinetic; format: in vivo, human
How it was run: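 Pooled data from healthy adults, adult HAE patients and pediatric HAE patients aged 2-17 (2172 plasma concentrations, LC-MS/MS) were fitted with a two-compartment model. It had first-order absorption, lag time, and allometric weight effects with estimated exponents. Between-subject variability was log-normal, with additive plus proportional residual error. Covariates were weight, age, sex, race and attack within 12 h. CIs came from about 1000 bootstrap replicates, with prediction-corrected VPC.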

[4] = adult patients with HAE, SC 30 mg, n = 4
[5] = adult patients with HAE, SC 45 mg, n = 4
[6] = healthy subjects, SC 0.4 mg/kg, n = 24
[7] = healthy subjects, SC 30 mg, n = 109
[8] = pediatric patients with HAE 2-5 years, SC 0.4 mg/kg, n = 2
[9] = pediatric patients with HAE, SC 0.4 mg/kg (≤30 mg)
[10] = final popPK model, typical value, reference 70 kg
[11] = typical 70-kg adult, final popPK model

NC(N)=NCCC[C@@H](N)C(=O)N[C@@H](CCCN=C(N)N)C(=O)N1CCC[C@H]1C(=O)N1C[C@H](O)C[C@H]1C(=O)NCC(=O)N[C@@H](Cc1cccs1)C(=O)N[C@@H](CO)C(=O)N1Cc2ccccc2C[C@@H]1C(=O)N1[C@H](C(=O)N[C@@H](CCCN=C(N)N)C(=O)O)C[C@@H]2CCCC[C@@H]21 [icatibant]
Time to achievement of maximum plasma concentrations ([1]; adults, single subcutaneous injection of 30 mg): ≤ 1 h
Parent drug excreted unchanged in human urine ([1]; human): < 10%
AUC0-6, mean (%CV) (Exposure parameters; [4]): 2725 (25.3) ng·h/mL
AUC0-6, median [range] (Exposure parameters; [4]): 2975 [1734‐3216] ng·h/mL
Cmax, mean (%CV) (Exposure parameters; [4]): 1279 (16.7) ng/mL
Cmax, median [range] (Exposure parameters; [4]): 1254 [1056‐1551] ng/mL
AUC0-6, mean (%CV) (Exposure parameters; [5]): 5473 (18.6) ng·h/mL
AUC0-6, median [range] (Exposure parameters; [5]): 5565 [4155‐6608] ng·h/mL
Cmax, mean (%CV) (Exposure parameters; [5]): 2136 (16.3) ng/mL
Cmax, median [range] (Exposure parameters; [5]): 2222 [1680‐2421] ng/mL
AUC0-6, mean (%CV) (Exposure parameters; [6]): 2669 (20.9) ng·h/mL
AUC0-6, median [range] (Exposure parameters; [6]): 2704 [1720‐3829] ng·h/mL
Cmax, mean (%CV) (Exposure parameters; [6]): 1240 (25.1) ng/mL
Cmax, median [range] (Exposure parameters; [6]): 1258 [836‐2120] ng/mL
AUC0-6, mean (%CV) (Exposure parameters; [7]): 2038 (23.8) ng·h/mL
AUC0-6, median [range] (Exposure parameters; [7]): 1941 [1126‐3311] ng·h/mL
Cmax, mean (%CV) (Exposure parameters; [7]): 974 (30.1) ng/mL
Cmax, median [range] (Exposure parameters; [7]): 915 [524‐2115] ng/mL
AUC0-6, mean (%CV) (Exposure parameters; [8]): 900 (24.6) ng·h/mL
AUC0-6, median [range] (Exposure parameters; [8]): 900 [744‐1056] ng·h/mL
Cmax, mean (%CV) (Exposure parameters; [8]): 692 (18.1) ng/mL
Cmax, median [range] (Exposure parameters; [8]): 692 [604‐780] ng/mL
Mean AUC0-6 lower than in adult patients with HAE treated with 30 mg (Exposure parameters; [9]): about 50%
Mean Cmax lower than in adult patients with HAE treated with 30 mg (Exposure parameters; [9]): ~42%
Median time to 50% probability of TOSR ([2]; first tertile of CTOSR): 2.00 h
Time within which all patients displayed resolution of symptoms ([2]; pediatric patients with HAE, single SC 0.4 mg/kg (≤30 mg)): ≤ 4 h
Median time to 50% probability of TOSR ([2]; second tertile of CTOSR): 1.03 h
Cl/F lower than in a 70-kg adult ([3]; 60-kg adolescent (aged 12-17 years), final popPK model): 7%
Time to complete absorption after dosing ([3]; SC dosing, expected from final popPK model): ≤ 1 h
Absorption half-life t1/2(a) ([3]; corresponding to ka = 3.27 h^–1, SC dosing, final popPK model): ~12.7 min
Allometric exponent of weight (weight/70) on Vc/F ([3]; final popPK model): 0.671
Allometric exponent of weight (weight/70) on Vp/F ([3]; final popPK model): 0.671
Multiplicative factor on Vc/F if female ([3]; final popPK model): 0.855
Multiplicative factor on Vc/F if nonwhite ([3]; final popPK model): 1.11
Typical Cl/F lower in females than in males ([3]; final popPK model): about 12%
Typical Cl/F lower in pediatric patients who experienced an acute attack ([3]; final popPK model): 9%
Typical Vc/F higher in nonwhite than in white subjects ([3]; final popPK model): 11%
ka (absorption rate constant) ([3]; final popPK model, SC dosing, n = 172 (adults and pediatric HAE), typical value): 3.27 h^–1
tlag (lag time) ([3]; final popPK model, SC dosing, n = 172, typical value): 0.0426 h
Vc/F (apparent central volume of distribution) ([3]; final popPK model, SC dosing, n = 172, typical value, reference 70 kg): 20.4 L
Cl/F (apparent total clearance) ([3]; final popPK model, SC dosing, n = 172, typical value, reference 70 kg, age 25): 15.4 L/h
Clp/F (apparent intercompartmental clearance) [3, 10]: 0.398 L/h
Vp/F (apparent peripheral volume of distribution) [3, 10]: 1.75 L
Clearance slower relative to a subject aged 25 years ([3]; subject aged 45 years, age effect of final popPK model): 20%
Cl/F lower than in a 70-kg adult ([3]; typical 40-kg child (aged 2-11 years), final popPK model): 25%
Distribution half-life t1/2(α) [3, 11]: 53.4 min
Terminal elimination half-life t1/2(β) [3, 11]: 192 min

— publication PMC7984404 (Journal of Clinical Pharmacology, 2020)
